A word on the IC50: it is the concentration that inhibits the measured activity by half. For orientation: inhibition means the drop in the measured response relative to a control, in per cent.

These results are taken from ChEMBL document CHEMBL6078633, “Covalent Inhibitors of S100A4 Block the Formation of a Pro-Metastasis Non-Muscle Myosin 2A Complex” (J Med Chem, 2024).

SMILES strings stand for the structures. Active and inactive are the calls of the source. No cut-off for these calls is given here. A value given as a limit tells only on which side of the number the result lay.

One series concerns the target Protein S100-A4 (Homo sapiens, UniProt P26447). The experiment in a line: Inhibition of S100A4 (unknown origin) in presence of GSH by HTRF analysis.
Series [1] can be described thus: Inhibition of S100A4-NMII interaction (unknown origin) by HTRF analysis. The arrangement: species or system Homo sapiens. The procedure, abridged: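 TR-FRET peptide-displacement assays run in parallel: S100A4 with MPN (NMII-mimicking) peptide, and S100A11 with AnII-mimicking peptide, both with 1 mM calcium. IC50 fitted from percentage inhibition against solvent controls.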
(In general: Time-resolved FRET reads energy transfer from a long-lived donor to a nearby acceptor.)

For the next series, the species on record is Homo sapiens. The series is described as follows: Inhibition of S100A11-AN2 interaction (unknown origin) by HTRF analysis. The procedure, abridged: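 TR-FRET peptide-displacement assays run in parallel: S100A4 with MPN (NMII-mimicking) peptide, and S100A11 with AnII-mimicking peptide, both with 1 mM calcium. Duplicate dose-response in two independent experiments; top concentration 100 μM or 48.75 μM depending on series. IC50 fitted from percentage inhibition against solvent controls.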

The test system of series [2] is HEK293. The experiment in a line: Inhibition of wild type C-terminal halo-tagged S100A4-nanoluc-fused NMII interaction (unknown origin) expressed in HEK293 cells using nano-glo as substrate incubated for 24 hrs by Nano-bret assay. The conditions noted are these: Homo sapiens. Format: cell-based.
For series [3], the system named is HEK293. The experiment in a line: Inhibition of C-terminal halo-tagged S100A4 C81S mutant-nanoluc-fused NMII interaction (unknown origin) expressed in HEK293 cells using nano-glo as substrate incubated for 24 hrs by Nano-bret assay. The conditions noted are these: Homo sapiens. The series is classed as cell-based. The procedure, abridged:
(§1)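 S100A4 wild-type or C81S construct co-expressed with NMII fusion in HEK293 cells, run in parallel. Inhibitors given at a single 30 μM for 24 h with HaloTag 618 ligand in phenol-red-free 4% serum medium. NanoGlo substrate added. Background-corrected 618/460 nm BRET ratio compared with DMSO-treated cells.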

Series [4] has as its system HEK293. The series is described as follows: Inhibition of C-terminal halo-tagged S100A4 C81S mutant-nanoluc-fused NMII interaction (unknown origin) expressed in HEK293 cells using nano-glo as substrate incubated for 24 hrs by Nano-bret assay relative to control. The conditions noted are these: Homo sapiens, dose or concentration not given here. The series is classed as cell-based. The procedure, abridged: as §1

Another series concerns HeLa. The series is described as follows: Inhibition of cell migration in human HeLa cells assessed as reduction in wound healing at 8 uM incubated for 36 hrs by incucyte live-cell imager. The series is classed as functional, cell-based. The procedure, abridged: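 HeLa or A549 cells seeded in collagen-coated 96-well plates to near confluency. Monolayer scratched, then medium replaced with medium containing various inhibitor concentrations. Plates imaged every 2 h for 36 h in an Incucyte. Wound area measured with an image-analysis wound healing tool.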

Series [5] in a line: Aqueous solubility of compound in PBS buffer at pH 7.4. Format: physicochemical. The procedure, abridged:
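Aqueous solubility measured in PBS pH 7.4 by an outside contract laboratory.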

A short description of series [6]: Permeability of compound in MDCK-MDR1 cells. Format: ADME, cell-based, Canis lupus familiaris. Particulars: dog. The procedure, abridged:
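Permeability and P-gp efflux measured by transit across MDCK-MDR1 cell monolayers by an outside contract laboratory.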

Protein S100-A4, sequence (P26447 whole entry): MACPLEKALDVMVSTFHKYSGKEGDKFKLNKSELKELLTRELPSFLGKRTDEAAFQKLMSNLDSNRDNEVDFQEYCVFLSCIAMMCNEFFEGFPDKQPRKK

In the case of `Cc1ccc(S(=O)(=O)/C=C/C#N)cc1`, the IC50 at Protein S100-A4 is more than 20 µM.
In series [1], `COc1cccc(N2CC(NC(=O)[C@H]3C[C@H](c4ccccc4)CN3C(=O)CCl)CC2=O)c1` (some centres not stated) showed an IC50 of less than 1 µM. The inhibition result in the series listed under Homo sapiens is “inactive”.
Turning to `O=C(Nc1cccc(Cl)c1)[C@H]1C[C@H](c2ccccc2)CN1C(=O)CCl`, the figures for the IC50 (in series [1]; at Protein S100-A4) were 2.9 µM and 4.62 µM, respectively. The inhibition result in the series on HEK293 [2], in the series on HEK293 [3] and in the series on HeLa was “Active” in each case. The compound further gave an inhibition in the series with HEK293 [4] of less than 60%.
On to `N#CCc1ccc(NC(=O)[C@H]2C[C@H](c3ccccc3)CN2C(=O)CCl)cc1`, for which the IC50 in series [1] is less than 1 µM. In the series filed under Homo sapiens, the inhibition result was “inactive”.
Consider `O=C(NC1CCCc2ccccc21)[C@H]1C[C@H](c2ccccc2)CN1C(=O)CCl` (some centres not stated), for which the inhibition result in the series filed under Homo sapiens is “inactive”. Also, the inhibition result in the series on HEK293 [2], in the series on HEK293 [3] and in the series with HeLa was “Active” throughout. The compound further had an inhibition with HEK293 [4] of less than 60%. The solubility result in series [5] is reported as “soluble”. Besides, the permeability result in series [6] is “Permeable”.
In series [1], `CN1CCCC(NC(=O)[C@H]2C[C@H](c3ccccc3)CN2C(=O)CCl)C1=O` (some centres not stated) came in with an IC50 of less than 1 µM. The inhibition result in the series listed under Homo sapiens is “inactive”.
For `O=C1Nc2ccccc2C1NC(=O)[C@H]1C[C@H](c2ccccc2)CN1C(=O)CCl` (some centres not stated) the same measures were less than 1 µM and “inactive”.
